# Results as given in ChEMBL document CHEMBL4033782, “Structural Modification of Natural Product Tanshinone I Leading to Discovery of Novel Nitrogen-Enriched Derivatives with Enhanced Anticancer Profile and Improved Drug-like Properties” (J Med Chem, 2018).
# Activity calls are given as the source filed them. The rule behind the calls is not given here.
# Assays:
# [1] = Antiproliferative activity against human KB/VCR cells after 72 hrs by sulforhodamine B assay; format: functional, cell-based
# Method in brief: (§1)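 Cells grown in ATCC-specified medium with 10% heat-inactivated FBS, penicillin/streptomycin and 10 mM Hepes, at 37 °C under 5% CO2. Seeded, cultured overnight, then exposed to gradient concentrations for 72 h. Growth read by SRB staining; inhibition % = [1−(A450 treated/A450 control)]×100. IC50 obtained by the Logit method from independent experiments.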
# KB = test: Antiproliferative activity against human KB cells after 72 hrs by sulforhodamine B assay; format: functional, cell-based; method in brief: as §1
# [2] = Half life in mouse liver microsomes at 0.1 uM up to 60 mins by LC-MS/MS analysis; format: ADME, microsome; details: liver microsomes
# Method in brief: (§2)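 Compound at 0.1 μM final (0.01% DMSO, 0.005% BSA) incubated at 37 °C with human, rat or mouse liver microsomes (0.33 mg/mL protein) in 0.1 M Tris/HCl pH 7.4, with 5 mM MgCl2 and 1 mM NADPH. Samples taken at 0, 7, 17, 30 and 60 min, quenched by methanol precipitation, centrifuged, and parent measured by LC-MS/MS. T1/2 and Clint derived.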
# [3] = Half life in human liver microsomes at 0.1 uM up to 60 mins by LC-MS/MS analysis; format: ADME, microsome; method in brief: as §2
# Liver [4] = test: Intrinsic clearance in rat liver microsomes assessed per mg protein up to 60 mins by LC-MS/MS analysis; format: ADME, microsome; details: 1 h
# Method in brief: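 Liver microsomes (0.33 mg/mL protein) in 0.1 M Tris/HCl pH 7.4 with 5 mM MgCl2, 1 mM NADPH, compound at 0.1 μM final (0.01% DMSO, 0.005% BSA), 37 °C; samples at 0, 7, 17, 30, 60 min quenched in methanol, centrifuged, LC-MS/MS; T1/2 and Clint per g protein derived.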
# Liver [5] = test: Intrinsic clearance in human liver microsomes assessed as per mg protein up to 60 mins by LC-MS/MS analysis; format: ADME, microsome; details: 1 h; method in brief: as §2
# [6] = Aqueous solubility of the compound in pH 7.5 Tris buffer after 24 hrs by HPLC method; format: physicochemical
# [7] = Half life in rat liver microsomes at 0.1 uM up to 60 mins by LC-MS/MS analysis; format: ADME, microsome; method in brief: as §2
# Liver [8] = test: Intrinsic clearance in mouse liver microsomes assessed per mg protein up to 60 mins by LC-MS/MS analysis; format: ADME, microsome; details: 1 h; method in brief: as §2
# HCT-116 [9] = test: Induction of apoptosis in human HCT116 cells after 48 hrs by Annexin V-FITC/propidium iodide staining-based FACS analysis; format: functional, cell-based
# HCT-116 [10] = test: Induction of apoptosis in human HCT116 cells assessed as activation of caspase 3/7 after 48 hrs by Western blot analysis; format: functional, cell-based
# Method in brief: (§3)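 HCT116 cells, with or without a 1 h pretreatment with 20 μM Z-VAD-FMK, exposed for 48 h. Lysed on ice in Hepes/NaCl/Triton X-100 buffer with protease/phosphatase inhibitors and clarified at 12,000×g. Equal protein run by SDS-PAGE, blotted to nitrocellulose, probed overnight at 4 °C for PARP, caspase 3, caspase 7 and β-actin. HRP secondaries, ECL detection.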
# HCT-116 [11] = test: Antitumor activity against human HCT116 cells xenografted in BALB/C nude mouse assessed as tumor growth inhibition at 30 mg/kg, ip once daily for 14 days starting on day 14 post tumor implantation measured on day 32; format: functional, organism-based
# Method in brief: (§4)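 BALB/c nude male mice (18–20 g) implanted subcutaneously in the right axilla with HCT116 cells. Dosing began once tumors exceeded 100 mm³ (day 14). Test agent given 10 mg/kg i.v. or 30 mg/kg i.p. daily for 14 days; 5-FU 15 mg/kg as reference. Vehicle 1% DMSO in sterile saline; 6 mice per treated group, 10 per control. Relative tumor volume and body weight tracked.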
# HCT-116 [12] = test: Antitumor activity against human HCT116 cells xenografted in BALB/C nude mouse assessed as tumor growth inhibition at 10 mg/kg, iv once daily for 14 days starting on day 14 post tumor implantation measured on day 32; format: functional, organism-based; method in brief: as §4
# HCT-116 [13] = test: Induction of apoptosis in human HCT116 cells assessed as activation of caspase 3/7 at 1.0 to 4.0 uM after 24 hrs by Caspase-Glo 3/7 assay
# HCT-116 [14] = test: Induction of apoptosis in human HCT116 cells pretreated with Z-VAD-FMK pan-caspase inhibitor for 1 hr assessed as cleavage of PARP at 0.5 to 2 uM after 48 hrs by Western blot analysis; format: functional, cell-based; method in brief: as §3
# HCT-116 [15] = test: Induction of apoptosis in human HCT116 cells pretreated with Z-VAD-FMK pan-caspase inhibitor for 1 hr assessed as activation of caspase 3/7 at 0.5 to 2 uM after 48 hrs by Western blot analysis; format: functional, cell-based; method in brief: as §3
# HCT-116 [16] = test: Induction of apoptosis in human HCT116 cells assessed as cleavage of PARP after 48 hrs by Western blot analysis; format: functional, cell-based; method in brief: as §3
# HCT-116 [17] = test: Induction of apoptosis in human HCT116 cells pretreated with Z-VAD-FMK pan-caspase inhibitor for 1 hr assessed as activation of caspase 3/7 at 1.0 to 4.0 uM after 24 hrs by Caspase-Glo 3/7 assay
IC50 (KB) [nM],SMILES,IC50 [1] [nM],further results
710,Cc1cc2c(o1)-c1c(c3ccccc3c(=O)n1CCCN(C)C)C(=O)C2=O,920,
> 20000,Cc1cc2c(o1)-c1c(c3ccccc3c(=O)n1CCO)C(=O)C2=O,> 20000,
3780,Cc1cc2c(o1)-c1nc(OCCOCCN(C)C)c3ccccc3c1C(=O)C2=O,1650,
1630,Cc1cccc2c3c(ccc12)C1=C(C(=O)C3=O)C(O)C(C)(C)O1 (stereo not drawn),1240,half-life at 0.1 µM [2]: 25.3 min; half-life at 0.1 µM [3]: 57.1 min; intrinsic clearance (Liver [4]): 104 mL/min/g; intrinsic clearance (Liver [5]): 36.8 mL/min/g; solubility at 24 h [6]: 90 µg/mL; half-life at 0.1 µM [7]: 20.2 min; intrinsic clearance (Liver [8]): 83.1 mL/min/g
17200,Cc1cc2c(o1)-c1c(c3ccccc3c(=O)n1CCCn1ccnc1)C(=O)C2=O,10100,
3800,Cc1cccc2c3c(ccc12)-c1occ(CN2CCC(N(C)C)CC2)c1C(=O)C3=O,3820,
,CCN(CC)CCCn1c2c(c3ccccc3c1=O)C(=O)C(=O)c1cc(C)oc1-2,,Activity (HCT-116 [9]): Dose-dependent effect; Activity (HCT-116 [10]): Dose-dependent effect; TGI (HCT-116 [11]): Active; TGI (HCT-116 [12]): Active; Activity (HCT-116 [13]): Active; Activity (HCT-116 [14]): inactive; Activity (HCT-116 [15]): inactive; Activity (HCT-116 [16]): Dose-dependent effect; Activity (HCT-116 [17]): inactive
2610,Cc1cccc2c3c(ccc12)-c1occ(CN2CC[C@H](N(C)C)C2)c1C(=O)C3=O,1700,
2620,Cc1cccc2c3c(ccc12)C1=C(CC(C)(C)O1)C(=O)C3=O,2370,
340,Cc1cc2c(o1)-c1c(c3ccccc3c(=O)n1CCCN1CCC(N3CCOCC3)CC1)C(=O)C2=O,1720,
> 20000,Cc1cc2c(o1)-c1nc(OCCCCN(C)C)c3ccccc3c1C(=O)C2=O,> 20000,
> 20000,Cc1cccc2c3c(ccc12)-c1occ(CN2CCOCC2)c1C(=O)C3=O,> 20000,
1500,Cc1cccc2c3c(ccc12)-c1occ(CN(C)CCO)c1C(=O)C3=O,1020,
,Cc1cccc2c3c(ccc12)-c1occ(CN(C)C)c1C(=O)C3=O.Cl,,solubility at 24 h [6]: 8030 µg/mL
870,Cc1cc2c(o1)-c1c(c3ccccc3c(=O)n1CCCN1CCC(CCO)CC1)C(=O)C2=O,1490,
13800,Cc1cc2c(o1)-c1c(c3ccccc3c(=O)n1CCCCCN(C)C)C(=O)C2=O,5170,
> 20000,Cc1cc2c(o1)-c1nc(OCCO)c3ccccc3c1C(=O)C2=O,> 20000,
2190,COC1C2=C(OC1(C)C)c1ccc3c(C)cccc3c1C(=O)C2=O (stereo not drawn),2020,
> 20000,Cc1cccc2c3c(ccc12)C1=C(C(=O)C3=O)C(Nc2ccc(F)c([N+](=O)[O-])c2)C(C)(C)O1 (stereo not drawn),> 20000,
3400,Cc1cc2c(o1)-c1c(c3ccccc3c(=O)n1CCCN1CCCC1)C(=O)C2=O,2640,

IC50 (KB) [nM],SMILES,IC50 [1] [nM],further results
> 20000,COc1ccc(OC)c(NC2C3=C(OC2(C)C)c2ccc4c(C)cccc4c2C(=O)C3=O)c1 (stereo not drawn),> 20000,
10400,Cc1cc2c(o1)-c1c(c3ccccc3c(=O)n1CCCN1CCN(C)CC1)C(=O)C2=O,3520,
4970,Cc1cccc2c3c(ccc12)-c1occ(CN2CCO[C@H](CO)C2)c1C(=O)C3=O,2410,
2680,Cc1cccc2c3c(ccc12)-c1occ(CN2CCN(CCO)CC2)c1C(=O)C3=O,4410,
2300,Cc1cc2c(o1)-c1c(c3ccccc3c(=O)n1CCCN1CCOCC1)C(=O)C2=O,1560,
1640,Cc1cccc2c3c(ccc12)-c1occ(CN(CCO)CCO)c1C(=O)C3=O,1430,
15300,Cc1cc2c(o1)-c1nc(OCCCCCN(C)C)c3ccccc3c1C(=O)C2=O,1990,
0.72,CC[C@]1(O)C[C@H]2CN(CCc3c([nH]c4ccccc34)[C@@](C(=O)OC)(c3cc4c(cc3OC)N(C=O)[C@H]3[C@@](O)(C(=O)OC)[C@H](OC(C)=O)[C@]5(CC)C=CCN6CC[C@]43[C@@H]65)C2)C1 [VINCRISTINE],358,
4050,Cc1cc2c(o1)-c1c(c3ccccc3c(=O)n1CCCCN(C)C)C(=O)C2=O,2470,
1120,Cc1cc2c(o1)-c1c(c3ccccc3c(=O)n1CCCN1CCCCC1)C(=O)C2=O,1530,
3220,Cc1cccc2c3c(ccc12)-c1occ(CO)c1C(=O)C3=O,2950,
1540,Cc1cccc2c3c(ccc12)-c1occ(CN2CCC(O)CC2)c1C(=O)C3=O,1110,
8120,CON(C)Cc1coc2c1C(=O)C(=O)c1c-2ccc2c(C)cccc12,5710,
1110,Cc1cccc2c3c(ccc12)-c1occ(CN(C)C)c1C(=O)C3=O,510,half-life at 0.1 µM [2]: 40.7 min; half-life at 0.1 µM [3]: 501 min; intrinsic clearance (Liver [4]): 92.7 mL/min/g; intrinsic clearance (Liver [5]): 4.19 mL/min/g; half-life at 0.1 µM [7]: 22.7 min; intrinsic clearance (Liver [8]): 51.6 mL/min/g
9710,Cc1cccc2c3c(ccc12)-c1occ(CN2CCC(=O)CC2)c1C(=O)C3=O,4740,
1590,Cc1cccc2c3c(ccc12)-c1occ(CN2CCCC2)c1C(=O)C3=O,1790,
5220,Cc1cccc2c3c(ccc12)-c1occ(CN2CCN(C)CC2)c1C(=O)C3=O,13100,
1270,Cc1cccc2c3c(ccc12)-c1occ(CN2CCC(CO)C2)c1C(=O)C3=O (stereo not drawn),910,
,CCN(CC)CCCn1c2c(c3ccccc3c1=O)C(=O)C(=O)c1cc(C)oc1-2.Cl,,solubility at 24 h [6]: > 80000 µg/mL

SMILES,IC50 (KB) [nM],IC50 [1] [nM],further results
Cc1cccc2c3c(ccc12)-c1occ(CN(CCCl)CCCl)c1C(=O)C3=O,9430,10900,
